A word on the MIC: it is the lowest concentration found to suppress growth. The low end stands for greater potency, the high end for weaker potency. By pKd is commonly meant the Kd on a negative log10 scale, so that one unit is a factor of ten. High values mean a small Kd, low ones a large Kd.

MIC, Activity and Kd data for 8 compounds are collected here from ChEMBL document CHEMBL3352552, “Total synthesis and antibacterial testing of the A54556 cyclic acyldepsipeptides isolated from Streptomyces hawaiiensis” (J Nat Prod, 2014).

For one assay, the system named is Streptococcus pneumoniae. In words: Antibacterial activity against Streptococcus pneumoniae ATCC 49619 incubated for 16 to 18 hrs by broth microdilution method. The assay is classed as functional. The essentials:
(§1)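 Colonies pre-grown 16−18 h at 37 °C in moist 5% CO₂ (Staph. aureus on LB agar; the others on GC agar with 1% IsoVitaleX), then diluted in BHI + 1% IsoVitaleX. Inoculum set by OD (600 nm Staph. aureus and S. pneumoniae; 550 nm N. meningitidis) to give ∼5 × 10⁵ cfu/mL per well. Twofold dilutions run 128–0.0625 μg/mL final. DMSO-only and medium blanks were included, with three independent plates, incubated 16−18 h at 37 °C in 5% CO₂.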
(In broth dilution the organism is exposed to a series of concentrations in liquid medium.)

The next assay concerns Staphylococcus aureus. In words: Antibacterial activity against Staphylococcus aureus ATCC 29213 incubated for 16 to 18 hrs by broth microdilution method. The assay is classed as functional. The procedure, abridged:
as §1

Assay [1] concerns the target ATP-dependent Clp protease proteolytic subunit (Escherichia coli (strain K12)) (UniProt P0A6G7). In words: Activation of Escherichia coli ClpP assessed as degradation of casein-FITC substrate at 5 uM fluorescence-based biochemical assay.
The next assay has as its system Neisseria meningitidis. Put plainly: Antibacterial activity against Neisseria meningitidis H44/76 incubated for 16 to 18 hrs by broth microdilution method. The assay is classed as functional. The procedure, abridged: as §1
In assay [2] the target is ATP-dependent Clp protease proteolytic subunit (Escherichia coli (strain K12), UniProt P0A6G7). In words: Activation of Escherichia coli ClpP by ITC method. For orientation: ITC needs no label: the signal is the heat of the interaction.

pKd: −log10 of the molar value. Converted amounts (≈) assume the structure as drawn. The source made the active and inactive calls. The calls are words filed in the database; no cut-off is given here. Where a SMILES comes first, the peptide text is derived from it. Bridges are numbered along the chain shown (N, C = ends). [ ]: non-standard residue; d: D form. The star is where a group is joined. Octatrienoyl(2E,4E,6E) = C/C=C/C=C/C=C/C(=O)*; Hexadienoyl(2E,4E) = C/C=C/C=C/C(=O)*; Pro(4R-Me) = C[C@H]1CN[C@H](C(=O)O)C1; NMeA = CN[C@@H](C)C(=O)O; X1 = CCC/C=C/C=C/C(=O)*

Chain of ATP-dependent Clp protease proteolytic subunit (Escherichia coli (strain K12)) (P0A6G7 whole entry): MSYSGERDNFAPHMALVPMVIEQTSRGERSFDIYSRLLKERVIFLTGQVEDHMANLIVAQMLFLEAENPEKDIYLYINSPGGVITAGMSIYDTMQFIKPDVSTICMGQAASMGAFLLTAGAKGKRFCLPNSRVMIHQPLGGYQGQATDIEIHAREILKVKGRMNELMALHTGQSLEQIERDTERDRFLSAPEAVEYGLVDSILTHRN
Chain of ATP-dependent Clp protease proteolytic subunit (P0A6G7 whole entry): as above

Take `CCC/C=C/C=C/C(=O)N[C@@H](Cc1ccccc1)C(=O)N[C@H]1COC(=O)[C@@H]2C[C@@H](C)CN2C(=O)[C@H](C)NC(=O)[C@H](C)N(C)C(=O)[C@@H]2CCCN2C1=O` (X1-FSP[NMeA]A[Pro(4R-Me)]; ester 2-C): the MIC was under 0.0625 µg/mL with Streptococcus pneumoniae, 0.5 µg/mL (≈ 0.694 µM) against Staphylococcus aureus and under 0.0625 µg/mL in the assay with Neisseria meningitidis. Moreover, the result in assay [1] was Active.
Regarding `C[C@@H]1C[C@H]2C(=O)OC[C@H](NC(=O)[C@H](Cc3ccccc3)NC(=O)/C=C/C=C/CO)C(=O)N3CCC[C@H]3C(=O)N(C)[C@@H](C)C(=O)N[C@@H](C)C(=O)N2C1` (stereo in doubt), the MIC with Streptococcus pneumoniae came out at 0.25 µg/mL (≈ 0.353 µM); in the assay on Staphylococcus aureus, 128 µg/mL (≈ 181 µM); against Neisseria meningitidis, 64 µg/mL (≈ 90.3 µM). For the same compound, the outcome in assay [1] was inactive.
With `C/C=C/C=C/C(=O)N[C@@H](Cc1ccccc1)C(=O)N[C@H]1COC(=O)[C@@H]2CCCN2C(=O)[C@H](C)NC(=O)[C@H](C)N(C)C(=O)[C@@H]2CCCN2C1=O` ({Hexadienoyl(2E,4E)}-FSP[NMeA]AP; ester 2-C), the values for the MIC in the assay with Streptococcus pneumoniae, in the assay with Staphylococcus aureus and against Neisseria meningitidis were 0.25 µg/mL (≈ 0.368 µM), 16 µg/mL (≈ 23.6 µM) and 4 µg/mL (≈ 5.89 µM), respectively. For the same compound, in assay [1], the outcome was inactive.
Taken in the same sequence, the figures for `C/C=C/C=C/C(=O)N[C@@H](Cc1ccccc1)C(=O)N[C@H]1COC(=O)[C@@H]2C[C@@H](C)CN2C(=O)[C@H](C)NC(=O)[C@H](C)N(C)C(=O)[C@@H]2CCCN2C1=O` ({Hexadienoyl(2E,4E)}-FSP[NMeA]A[Pro(4R-Me)]; ester 2-C) were 0.125 µg/mL (≈ 0.18 µM), 4 µg/mL (≈ 5.77 µM), 2 µg/mL (≈ 2.89 µM) and “inactive”.
Consider `C/C=C/C=C/C=C/C(=O)N[C@@H](Cc1ccccc1)C(=O)N[C@H]1COC(=O)[C@@H]2CCCN2C(=O)[C@H](C)NC(=O)[C@H](C)N(C)C(=O)[C@@H]2CCCN2C1=O` ({Octatrienoyl(2E,4E,6E)}-FSP[NMeA]AP; ester 2-C), for which the MIC came out at 0.5 µg/mL (≈ 0.709 µM) in the assay with Streptococcus pneumoniae, 16 µg/mL (≈ 22.7 µM) in the assay with Staphylococcus aureus and 0.5 µg/mL (≈ 0.709 µM) in the assay on Neisseria meningitidis. Moreover, the outcome in assay [1] was Active. Also, in assay [2], the pKd was 6.15.
Turning to `C/C=C/C=C/C=C/C(=O)N[C@@H](Cc1ccccc1)C(=O)N[C@H]1COC(=O)[C@@H]2C[C@@H](C)CN2C(=O)[C@H](C)NC(=O)[C@H](C)N(C)C(=O)[C@@H]2CCCN2C1=O` ({Octatrienoyl(2E,4E,6E)}-FSP[NMeA]A[Pro(4R-Me)]; ester 2-C), the MIC against Streptococcus pneumoniae is under 0.0625 µg/mL; in the assay with Staphylococcus aureus, 4 µg/mL (≈ 5.56 µM); in the assay on Neisseria meningitidis, 0.125 µg/mL (≈ 0.174 µM). Also, the result in assay [1] was Active. In addition, the pKd in assay [2] was 6.52.
Take `NC[C@@H]1O[C@@H](O[C@H]2[C@H](O)[C@@H](O[C@H]3O[C@H](CO)[C@@H](O)[C@H](N)[C@H]3O)[C@H](N)C[C@@H]2N)[C@@H](O)[C@H](O)[C@H]1O` [KANAMYCIN A]: in the assay on Neisseria meningitidis, 64 µg/mL (≈ 132 µM) was the least that counted as inhibitory (MIC).
For `CN[C@H](CC(C)C)C(=O)N[C@H]1C(=O)N[C@@H](CC(N)=O)C(=O)N[C@H]2C(=O)N[C@H]3C(=O)N[C@H](C(=O)N[C@H](C(=O)O)c4cc(O)cc(O)c4-c4cc3ccc4O)[C@H](O)c3ccc(c(Cl)c3)Oc3cc2cc(c3O[C@@H]2O[C@H](CO)[C@@H](O)[C@H](O)[C@H]2O[C@H]2C[C@](C)(N)[C@H](O)[C@H](C)O2)Oc2ccc(cc2Cl)[C@H]1O` [VANCOMYCIN], the MIC against Streptococcus pneumoniae stood at 2 µg/mL (≈ 1.38 µM).
